Columns and labels:
Human betaherpesvirus 5 [1] = assay: Antiviral activity against Human cytomegalovirus T3259 expressing UL97 kinase C592G mutant gene infected in human foreskin fibroblast measured 6 days post infection by SEAP reporter gene assay; type: functional, organism-based; conditions: Human betaherpesvirus 5, T3259, 144 h
How it was run: (§1)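 Ganciclovir SEAP yield reduction. Confluent HFF (2 × 10⁵ cells/well) infected with cell-free virus stock at MOI 0.02. Inoculum removed after 1.5 h and replaced with medium containing serial 2-fold GCV dilutions, top concentration 4 to 32 μM. Supernatant SEAP read by chemiluminescent substrate at day 6. EC₅₀ is the concentration giving 50% SEAP reduction; mean and SD of ≥7 determinations over ≥4 setup dates.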

Human betaherpesvirus 5 [2] = assay: Antiviral activity against Human cytomegalovirus T3240 expressing UL97 kinase N510S mutant gene infected in human foreskin fibroblast measured 6 days post infection by SEAP reporter gene assay; type: functional, organism-based; conditions: Human betaherpesvirus 5, T3240, 144 h; how it was run: as §1
Human betaherpesvirus 5 [3] = assay: Antiviral activity against Human cytomegalovirus T3258 expressing UL97 kinase A594E mutant gene infected in human foreskin fibroblast measured 6 days post infection by SEAP reporter gene assay; conditions: Human betaherpesvirus 5, T3258, 144 h
Human betaherpesvirus 5 [4] = assay: Antiviral activity against Human cytomegalovirus T3146 expressing UL97 kinase K599R mutant gene infected in human foreskin fibroblast measured 6 days post infection by SEAP reporter gene assay; conditions: Human betaherpesvirus 5, T3146, 144 h
Human betaherpesvirus 5 [5] = assay: Antiviral activity against Human cytomegalovirus T3242 expressing UL97 kinase A478V mutant gene infected in human foreskin fibroblast measured 6 days post infection by SEAP reporter gene assay; conditions: Human betaherpesvirus 5, T3242, 144 h
Human betaherpesvirus 5 [6] = assay: Antiviral activity against Human cytomegalovirus T3243 expressing UL97 kinase T659I mutant gene infected in human foreskin fibroblast measured 6 days post infection by SEAP reporter gene assay; type: functional, organism-based; conditions: Human betaherpesvirus 5, T3243, 144 h; how it was run: as §1
Human betaherpesvirus 5 [7] = assay: Antiviral activity against Human cytomegalovirus T2255 expressing UL97 kinase A594V mutant gene infected in human foreskin fibroblast measured 6 days post infection by SEAP reporter gene assay; type: functional, organism-based; conditions: Human betaherpesvirus 5, T2255, 144 h
How it was run: (§2)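 Confluent HFF (2 × 10⁵ cells/well) infected with cell-free recombinant AD169-derived SEAP-reporter CMV at MOI 0.02 for 1.5 h. Inoculum then replaced with medium holding serial 2-fold ganciclovir dilutions, top concentration 4 to 32 μM. Supernatant SEAP read by chemiluminescent substrate at day 6. EC₅₀ is the concentration giving 50% SEAP reduction, reported as mean and SD of ≥7 determinations over ≥4 setup dates.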

Human betaherpesvirus 5 [8] = assay: Antiviral activity against Human cytomegalovirus T3185 harboring Frt motif upstream of UL97 gene and expressing UL97 kinase H587Y mutant gene infected in human foreskin fibroblast measured 6 days post infection by SEAP reporter gene assay; conditions: Human betaherpesvirus 5, T3185, 144 h
Human betaherpesvirus 5 [9] = assay: Antiviral activity against Human cytomegalovirus T3099 expressing UL97 kinase H587Y mutant gene infected in human foreskin fibroblast measured 6 days post infection by SEAP reporter gene assay; conditions: Human betaherpesvirus 5, T3099, 144 h
Human betaherpesvirus 5 [10] = assay: Antiviral activity against Human cytomegalovirus T3331 expressing UL97 kinase C603R mutant gene infected in human foreskin fibroblast measured 6 days post infection by SEAP reporter gene assay; type: functional, organism-based; conditions: Human betaherpesvirus 5, T3331, 144 h; how it was run: as §2
Human betaherpesvirus 5 [11] = assay: Antiviral activity against Human cytomegalovirus T3244 expressing UL97 kinase A588V mutant gene infected in human foreskin fibroblast measured 6 days post infection by SEAP reporter gene assay; conditions: Human betaherpesvirus 5, T3244, 144 h
Human betaherpesvirus 5 [12] = assay: Antiviral activity against Human cytomegalovirus T3329 expressing UL97 kinase C603W mutant gene infected in human foreskin fibroblast measured 6 days post infection by SEAP reporter gene assay; conditions: Human betaherpesvirus 5, T3329, 144 h
Human betaherpesvirus 5 [13] = assay: Antiviral activity against Human cytomegalovirus T3327 expressing UL97 kinase C603S mutant gene infected in human foreskin fibroblast measured 6 days post infection by SEAP reporter gene assay; type: functional, organism-based; conditions: Human betaherpesvirus 5, T3327, 144 h; how it was run: as §2
Human betaherpesvirus 5 [14] = assay: Antiviral activity against Human cytomegalovirus T3253 expressing UL97 kinase K599R mutant gene infected in human foreskin fibroblast measured 6 days post infection by SEAP reporter gene assay; conditions: Human betaherpesvirus 5, T3253, 144 h
Human betaherpesvirus 5 [15] = assay: Antiviral activity against Human cytomegalovirus T2259 expressing UL97 kinase M460V mutant gene infected in human foreskin fibroblast measured 6 days post infection by SEAP reporter gene assay; type: functional, organism-based; conditions: Human betaherpesvirus 5, T2259, 144 h; how it was run: as §2
Human betaherpesvirus 5 [16] = assay: Antiviral activity against Human cytomegalovirus T3239 expressing UL97 kinase V665I mutant gene infected in human foreskin fibroblast measured 6 days post infection by SEAP reporter gene assay; conditions: Human betaherpesvirus 5, T3239, 144 h
Human betaherpesvirus 5 [17] = assay: Antiviral activity against Human cytomegalovirus T3261 harboring Frt motif upstream of UL97 kinase infected in human foreskin fibroblast measured 6 days post infection by SEAP reporter gene assay; conditions: Human betaherpesvirus 5, T3261, 144 h
Human betaherpesvirus 5 [18] = assay: Antiviral activity against Human cytomegalovirus T3252 expressing UL97 kinase A594V mutant gene infected in human foreskin fibroblast measured 6 days post infection by SEAP reporter gene assay; type: functional, organism-based; conditions: Human betaherpesvirus 5, T3252, 144 h; how it was run: as §2
Human betaherpesvirus 5 [19] = assay: Antiviral activity against Human cytomegalovirus T3257 expressing UL97 kinase V466M mutant gene infected in human foreskin fibroblast measured 6 days post infection by SEAP reporter gene assay; conditions: Human betaherpesvirus 5, T3257, 144 h
Human betaherpesvirus 5 [20] = assay: Antiviral activity against Human cytomegalovirus T3215 expressing UL97 kinase A478V mutant gene infected in human foreskin fibroblast measured 6 days post infection by SEAP reporter gene assay; conditions: Human betaherpesvirus 5, T3215, 144 h
Human betaherpesvirus 5 [21] = assay: Antiviral activity against Human cytomegalovirus T3130 expressing UL97 kinase V665I mutant gene infected in human foreskin fibroblast measured 6 days post infection by SEAP reporter gene assay; conditions: Human betaherpesvirus 5, T3130, 144 h
Human betaherpesvirus 5 [22] = assay: Antiviral activity against Human cytomegalovirus T3041 expressing UL97 kinase L600I mutant gene infected in human foreskin fibroblast measured 6 days post infection by SEAP reporter gene assay; type: functional, organism-based; conditions: Human betaherpesvirus 5, T3041, 144 h; how it was run: as §2
Human betaherpesvirus 5 [23] = assay: Antiviral activity against Human cytomegalovirus T2211 expressing UL97 kinase H587Y mutant gene infected in human foreskin fibroblast measured 6 days post infection by SEAP reporter gene assay; conditions: Human betaherpesvirus 5, T2211, 144 h
Human betaherpesvirus 5 [24] = assay: Antiviral activity against Human cytomegalovirus T3346 expressing UL97 kinase M460T mutant gene infected in human foreskin fibroblast measured 6 days post infection by SEAP reporter gene assay; type: functional, organism-based; conditions: Human betaherpesvirus 5, T3346, 144 h; how it was run: as §2
Human betaherpesvirus 5 [25] = assay: Antiviral activity against Human cytomegalovirus T3326 harboring Frt motif upstream of UL97 kinase N68D L126Q I244V mutant gene infected in human foreskin fibroblast measured 6 days post infection by SEAP reporter gene assay; conditions: Human betaherpesvirus 5, T3326, 144 h
Human betaherpesvirus 5 [26] = assay: Antiviral activity against Human cytomegalovirus T3264 expressing UL97 kinase G623S mutant gene infected in human foreskin fibroblast measured 6 days post infection by SEAP reporter gene assay; type: functional, organism-based; conditions: Human betaherpesvirus 5, T3264, 144 h; how it was run: as §1
Human betaherpesvirus 5 [27] = assay: Antiviral activity against Human cytomegalovirus T3216 expressing UL97 kinase A588V mutant gene infected in human foreskin fibroblast measured 6 days post infection by SEAP reporter gene assay; conditions: Human betaherpesvirus 5, T3216, 144 h
Human betaherpesvirus 5 [28] = assay: Antiviral activity against Human cytomegalovirus T3136 expressing UL97 kinase H469Y mutant gene infected in human foreskin fibroblast measured 6 days post infection by SEAP reporter gene assay; type: functional, organism-based; conditions: Human betaherpesvirus 5, T3136, 144 h; how it was run: as §1
Human betaherpesvirus 5 [29] = assay: Antiviral activity against Human cytomegalovirus T2258 expressing UL97 kinase C592G mutant gene infected in human foreskin fibroblast measured 6 days post infection by SEAP reporter gene assay; type: functional, organism-based; conditions: Human betaherpesvirus 5, T2258, 144 h; how it was run: as §2
Human betaherpesvirus 5 [30] = assay: Antiviral activity against Human cytomegalovirus T2789 expressing UL97 kinase L405P mutant gene infected in human foreskin fibroblast measured 6 days post infection by SEAP reporter gene assay; conditions: Human betaherpesvirus 5, T2789, 144 h
Human betaherpesvirus 5 [31] = assay: Antiviral activity against Human cytomegalovirus T3184 expressing UL97 kinase L405P mutant gene infected in human foreskin fibroblast measured 6 days post infection by SEAP reporter gene assay; conditions: Human betaherpesvirus 5, T3184, 144 h
Human betaherpesvirus 5 [32] = assay: Antiviral activity against Human cytomegalovirus T2924 expressing UL97 kinase H469Y mutant gene infected in human foreskin fibroblast measured 6 days post infection by SEAP reporter gene assay; type: functional, organism-based; conditions: Human betaherpesvirus 5, T2924, 144 h; how it was run: as §2
Human betaherpesvirus 5 [33] = assay: Antiviral activity against Human cytomegalovirus T3135 expressing UL97 kinase H587Y mutant gene infected in human foreskin fibroblast measured 6 days post infection by SEAP reporter gene assay; conditions: Human betaherpesvirus 5, T3135, 144 h
Human betaherpesvirus 5 [34] = assay: Antiviral activity against Human cytomegalovirus T2233 expressing UL97 kinase H587Y mutant gene infected in human foreskin fibroblast measured 6 days post infection by SEAP reporter gene assay; conditions: Human betaherpesvirus 5, T2233, 144 h

Compound: Nc1nc2c(ncn2COC(CO)CO)c(=O)[nH]1 [GANCICLOVIR]
- EC50 (Human betaherpesvirus 5 [1]): 3000 nM
- EC50 (Human betaherpesvirus 5 [2]): 1140 nM
- EC50 (Human betaherpesvirus 5 [3]): 2980 nM
- EC50 (Human betaherpesvirus 5 [4]): 940 nM
- EC50 (Human betaherpesvirus 5 [5]): 770 nM
- EC50 (Human betaherpesvirus 5 [6]): 1260 nM
- EC50 (Human betaherpesvirus 5 [7]): 9240 nM
- EC50 (Human betaherpesvirus 5 [8]): 960 nM
- EC50 (Human betaherpesvirus 5 [9]): 1020 nM
- EC50 (Human betaherpesvirus 5 [10]): 8180 nM
- EC50 (Human betaherpesvirus 5 [11]): 990 nM
- EC50 (Human betaherpesvirus 5 [12]): 7810 nM
- EC50 (Human betaherpesvirus 5 [13]): 1850 nM
- EC50 (Human betaherpesvirus 5 [14]): 1230 nM
- EC50 (Human betaherpesvirus 5 [15]): 8520 nM
- EC50 (Human betaherpesvirus 5 [16]): 1060 nM
- EC50 (Human betaherpesvirus 5 [17]): 990 nM
- EC50 (Human betaherpesvirus 5 [18]): 8480 nM
- EC50 (Human betaherpesvirus 5 [19]): 1240 nM
- EC50 (Human betaherpesvirus 5 [20]): 950 nM
- EC50 (Human betaherpesvirus 5 [21]): 1220 nM
- EC50 (Human betaherpesvirus 5 [22]): 1500 nM
- EC50 (Human betaherpesvirus 5 [23]): 1100 nM
- EC50 (Human betaherpesvirus 5 [24]): 9240 nM
- EC50 (Human betaherpesvirus 5 [25]): 1090 nM
- EC50 (Human betaherpesvirus 5 [26]): 1130 nM
- EC50 (Human betaherpesvirus 5 [27]): 1230 nM
- EC50 (Human betaherpesvirus 5 [28]): 1050 nM
- EC50 (Human betaherpesvirus 5 [29]): 3360 nM
- EC50 (Human betaherpesvirus 5 [30]): 3020 nM
- EC50 (Human betaherpesvirus 5 [31]): 2760 nM
- EC50 (Human betaherpesvirus 5 [32]): 1330 nM
- EC50 (Human betaherpesvirus 5 [33]): 1000 nM
- EC50 (Human betaherpesvirus 5 [34]): 1110 nM

— ChEMBL document CHEMBL1255499, “Recombinant phenotyping of cytomegalovirus UL97 kinase sequence variants for ganciclovir resistance” (Antimicrob Agents Chemother, 2010)
